{"source": "ChEMBL document CHEMBL5653630", "about": "“Activation of the p53-MDM4 regulatory axis defines the anti-tumour response to PRMT5 inhibition through its role in regulating cellular splicing” (Sci Rep, 2018)", "key": {"MCL": {"test_system": "MCL", "assay": "Induction of cell cycle arrest in human MCL cells assessed as increase in 2n cell population measured upto 5000 nM measured for 3 days by propidium iodide staining based flow cytometric analysis", "assay_type": "functional", "details": "time 3.0 day"}, "JVM-2": {"test_system": "JVM-2", "assay": "Induction of cell cycle arrest in human JVM-2 cells assessed as increase in 2n cell population measured upto 5000 nM measured for 3 days by propidium iodide staining based flow cytometric analysis", "assay_type": "functional", "details": "time 3.0 day"}, "MCF7": {"test_system": "MCF7", "assay": "Induction of cell cycle arrest in human MCF7 cells assessed as increase in 2n cell population measured upto 5000 nM measured for 2 to 7 days by propidium iodide staining based flow cytometric analysis", "assay_type": "functional", "details": "time 2-7 day"}, "Maver1": {"test_system": "Maver1", "assay": "Induction of apoptosis in human MAVER-1 cells assessed as dead cells incubated for 6 days by annexin-V/FITC propidium iodide staining based flow cytometry analysis", "assay_type": "functional, cell-based", "details": "dose <= 5000.0 nM, time 6.0 day"}, "Z-138 [1]": {"test_system": "Z-138", "assay": "Antitumor activity against human Z138 cells xenografted in mouse assessed as reduction in tumor volume at 50 to 100 mg/kg, po BID measured for 10 days", "assay_type": "functional, organism-based", "details": "dose 50-100 mg/kg, time 10.0 day"}, "Z-138 [2]": {"test_system": "Z-138", "assay": "In vivo inhibition of PRMT5 in human Z138 cells xenografted in mouse assessed as increase in SESN1 expression at 100 mg/kg, po BID measured for 7 days", "assay_type": "functional, organism-based", "details": "time 7.0 day"}, "[3]": {"assay": "Antiproliferative activity against human MT-3 cells assessed as cell growth inhibition incubated for 10 days", "assay_type": "functional", "details": "MT-3, 240 h, time 10 day"}, "SiHa": {"test_system": "SiHa", "assay": "Antiproliferative activity against human SiHa cells assessed as cell growth inhibition incubated for 10 days", "assay_type": "functional", "details": "240 h, time 10 day"}, "K562": {"test_system": "K562", "assay": "Antiproliferative activity against human K562 cells assessed as cell growth inhibition incubated for 10 days", "assay_type": "functional", "details": "K562, 240 h, time 10 day", "outline": "(§1)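 Eurofins-panel 10-day assay in 384-well plates. Cells grown in RPMI-1640 with 10% FBS, 2 mM L-alanyl-L-glutamine and 1mM Na pyruvate, or a special medium, at 37°C in 5% CO₂. Compound added 24 h after seeding, 10-point 3.16-fold series in 0.1% DMSO. Medium replaced and compound re-dosed at 168 h. Nuclei fixed and stained after 240 h, then imaged to give a relative cell count. gIC50 is the concentration giving growth midway between untreated and time-zero counts, from a 4-parameter fit.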"}, "COLO 201": {"test_system": "COLO 201", "assay": "Antiproliferative activity against human COLO201 cells assessed as cell growth inhibition incubated for 10 days", "assay_type": "functional", "details": "COLO 201, 240 h, time 10 day", "outline": "(§2)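 Cells kept in RPMI-1640 with 10% FBS, 2 mM L-alanyl-L-glutamine and 1 mM Na pyruvate (or a special medium) at 37°C, 5% CO2. Compound added 24 h after seeding, 10 concentrations in 3.16-fold dilution, 0.1% DMSO final. Medium replaced and cells re-dosed at 168 h; 240 h incubation. Nuclei fixed, dye-stained and imaged. gIC50 = growth midway between untreated and time-zero cell counts, from a 4-parameter fit.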"}, "HT-29": {"test_system": "HT-29", "assay": "Antiproliferative activity against human HT-29 cells assessed as cell growth inhibition incubated for 10 days", "assay_type": "functional", "details": "HT-29, 240 h, time 10 day", "outline": "(§3)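 Outsourced panel run in 384-well plates. Cells were grown in RPMI-1640/10% FBS or a special medium at 37°C, 5% CO2. Compound was added 24 h after seeding as a 10-point, 3.16-fold series in 0.1% DMSO. Medium was refreshed and cells re-dosed at 168 h, with a time-zero plate kept. At 240 h cells were fixed, nuclei stained and imaged. gIC50 is growth midway between untreated and time zero, from a 4-parameter fit.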"}, "SW837": {"test_system": "SW837", "assay": "Antiproliferative activity against human SW837 cells assessed as cell growth inhibition incubated for 10 days", "assay_type": "functional", "details": "SW837, 240 h, time 10 day"}, "HCT-15": {"test_system": "HCT-15", "assay": "Antiproliferative activity against human HCT-15 cells assessed as cell growth inhibition incubated for 10 days", "assay_type": "functional", "details": "HCT-15, 240 h, time 10 day", "outline": "as §3"}, "HCT-8": {"test_system": "HCT-8", "assay": "Antiproliferative activity against human HCT-8 cells assessed as cell growth inhibition incubated for 10 days", "assay_type": "functional", "details": "HCT-8, 240 h, time 10 day", "outline": "as §3"}, "SNU1": {"test_system": "SNU1", "assay": "Antiproliferative activity against human SNU1 cells assessed as cell growth inhibition incubated for 10 days", "assay_type": "functional", "details": "SNU1, 240 h, time 10 day"}, "CCF-STTG1": {"test_system": "CCF-STTG1", "assay": "Antiproliferative activity against human CCF-STTG1 cells assessed as cell growth inhibition incubated for 10 days", "assay_type": "functional", "details": "CCF-STTG1, 240 h, time 10 day", "outline": "as §2"}, "CAKI-1": {"test_system": "CAKI-1", "assay": "Antiproliferative activity against human CAKI-1 cells assessed as cell growth inhibition incubated for 10 days", "assay_type": "functional", "details": "CAKI-1, 240 h, time 10 day", "outline": "as §2"}, "ACHN": {"test_system": "ACHN", "assay": "Antiproliferative activity against human ACHN cells assessed as cell growth inhibition incubated for 10 days", "assay_type": "functional", "details": "240 h, time 10 day", "outline": "as §2"}, "[4]": {"assay": "Antiproliferative activity against human HUH-6-clone5 cells assessed as cell growth inhibition incubated for 10 days", "assay_type": "functional", "details": "HUH-6-clone5, 240 h, time 10 day", "outline": "as §3"}, "Hs 695T": {"test_system": "Hs 695T", "assay": "Antiproliferative activity against human Hs 695T cells assessed as cell growth inhibition incubated for 10 days", "assay_type": "functional", "details": "240 h, time 10 day", "outline": "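Eurofins panel, 384-well. Cells kept in RPMI-1640 with 10% FBS, 2 mM L-alanyl-L-glutamine and 1 mM Na pyruvate, or in a special medium, at 37°C under 5% CO2. Compound added 24 h after seeding as 10 concentrations in 3.16-fold steps, 0.1% DMSO final. Medium replaced and compound re-dosed at 168 h. After 240 h, cells fixed and nuclei stained for imaging. gIC50 = growth midway between untreated cells and time-zero count.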"}, "SK-MEL-28": {"test_system": "SK-MEL-28", "assay": "Antiproliferative activity against human SK-MEL-28 cells assessed as cell growth inhibition incubated for 10 days", "assay_type": "functional", "details": "SK-MEL-28, 240 h, time 10 day"}, "CHL-1": {"test_system": "CHL-1", "assay": "Antiproliferative activity against human CHL-1 cells assessed as cell growth inhibition incubated for 10 days", "assay_type": "functional", "details": "CHL-1, 240 h, time 10 day", "outline": "as §2"}, "ChaGo-K-1": {"test_system": "ChaGo-K-1", "assay": "Antiproliferative activity against human ChaGo-K-1 cells assessed as cell growth inhibition incubated for 10 days", "assay_type": "functional", "details": "ChaGo-K-1, 240 h, time 10 day", "outline": "as §3"}, "BXPC-3": {"test_system": "BXPC-3", "assay": "Antiproliferative activity against human BXPC-3 cells assessed as cell growth inhibition incubated for 10 days", "assay_type": "functional", "details": "BXPC-3, 240 h, time 10 day", "outline": "as §2"}, "SHP77": {"test_system": "SHP77", "assay": "Antiproliferative activity against human SHP77 cells assessed as cell growth inhibition incubated for 10 days", "assay_type": "functional", "details": "SHP77, 240 h, time 10 day"}, "[5]": {"assay": "Antiproliferative activity against human HLF cells assessed as cell growth inhibition incubated for 10 days", "assay_type": "functional", "details": "240 h, time 10 day", "outline": "as §3"}, "J-RT3-T3-5": {"test_system": "J-RT3-T3-5", "assay": "Antiproliferative activity against human J-RT3-T3-5 cells assessed as cell growth inhibition incubated for 10 days", "assay_type": "functional", "details": "J-RT3-T3-5, 240 h, time 10 day", "outline": "as §1"}, "[6]": {"molecular_target": "Protein arginine N-methyltransferase 5 (Homo sapiens) (UniProt O14744)", "sequence (O14744 whole entry)": "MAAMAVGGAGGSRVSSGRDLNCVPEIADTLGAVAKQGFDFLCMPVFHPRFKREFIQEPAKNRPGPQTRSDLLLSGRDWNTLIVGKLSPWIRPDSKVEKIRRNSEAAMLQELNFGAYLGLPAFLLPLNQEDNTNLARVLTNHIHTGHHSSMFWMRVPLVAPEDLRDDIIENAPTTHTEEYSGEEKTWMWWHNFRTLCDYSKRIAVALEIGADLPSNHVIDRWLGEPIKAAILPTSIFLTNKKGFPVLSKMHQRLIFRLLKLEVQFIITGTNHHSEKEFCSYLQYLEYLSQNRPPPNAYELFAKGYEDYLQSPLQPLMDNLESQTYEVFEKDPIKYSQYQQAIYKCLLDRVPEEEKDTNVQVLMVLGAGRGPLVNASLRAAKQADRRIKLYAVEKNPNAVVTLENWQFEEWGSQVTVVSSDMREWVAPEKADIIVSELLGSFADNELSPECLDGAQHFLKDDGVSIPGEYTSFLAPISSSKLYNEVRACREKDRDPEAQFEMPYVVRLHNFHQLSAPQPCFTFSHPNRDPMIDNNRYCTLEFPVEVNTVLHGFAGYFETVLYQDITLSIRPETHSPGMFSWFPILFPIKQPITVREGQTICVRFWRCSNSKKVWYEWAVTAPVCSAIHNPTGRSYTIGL", "assay": "Inhibition of PRMT5 in human Z138 cells expressing full length MDM4 at 1 to 100000 nM incubated for 3 to 6 days", "assay_type": "cell-based", "details": "dose 1-100000 nM, time 3-6 day"}, "[7]": {"molecular_target": "Protein arginine N-methyltransferase 5 (Homo sapiens) (UniProt O14744)", "assay": "Inhibition of PRMT5 in p53 knockout human Z138 cells effect on p53 expression at 500 nM incubated for 3 to 11 days by Western blot analysis", "assay_type": "cell-based", "details": "time 3-11 day"}}, "note": "The source made the active and inactive calls. The calls are words filed in the database; no cut-off is given here."}
{"smiles": "CC(=O)N1CCC(Nc2cc(C(=O)NC[C@H](O)CN3CCc4ccccc4C3)ncn2)CC1", "note": "[PEMRAMETOSTAT]", "values": [{"measurement": "Activity", "setting": "MCL", "value": "Active"}, {"measurement": "Activity", "setting": "JVM-2", "value": "Active"}, {"measurement": "Activity", "setting": "MCF7", "value": "Active"}, {"measurement": "Activity", "setting": "Maver1", "value": "Dose-Dependent Effect"}, {"measurement": "Activity", "setting": "Z-138 [1]", "value": "Active"}, {"measurement": "inhibition", "setting": "Z-138 [2]", "value": "Active"}]}
{"smiles": "O=C(NC[C@H](O)CN1CCc2ccccc2C1)c1ccnc(NC2CCC2)c1", "values": [{"measurement": "GI50", "setting": "[3]", "value": 46.4, "unit": "nM"}, {"measurement": "GI50", "setting": "SiHa", "value": 2510, "unit": "nM"}, {"measurement": "GI50", "setting": "K562", "value": 146, "unit": "nM"}, {"measurement": "GI50", "setting": "COLO 201", "value": 49.6, "unit": "nM"}, {"measurement": "GI50", "setting": "HT-29", "value": 95.2, "unit": "nM"}, {"measurement": "GI50", "setting": "SW837", "value": 102, "unit": "nM"}, {"measurement": "GI50", "setting": "HCT-15", "value": 68.4, "unit": "nM"}, {"measurement": "GI50", "setting": "HCT-8", "value": 430, "unit": "nM"}, {"measurement": "GI50", "setting": "SNU1", "value": 1040, "unit": "nM"}, {"measurement": "GI50", "setting": "CCF-STTG1", "value": 115, "unit": "nM"}, {"measurement": "GI50", "setting": "CAKI-1", "value": 68.8, "unit": "nM"}, {"measurement": "GI50", "setting": "ACHN", "value": 38.6, "unit": "nM"}, {"measurement": "GI50", "setting": "[4]", "value": 361, "unit": "nM"}, {"measurement": "GI50", "setting": "Hs 695T", "value": 602, "unit": "nM"}, {"measurement": "GI50", "setting": "SK-MEL-28", "value": 239, "unit": "nM"}, {"measurement": "GI50", "setting": "CHL-1", "value": 247, "unit": "nM"}, {"measurement": "GI50", "setting": "ChaGo-K-1", "value": 1190, "unit": "nM"}, {"measurement": "GI50", "setting": "BXPC-3", "value": 160, "unit": "nM"}, {"measurement": "GI50", "setting": "SHP77", "value": 152, "unit": "nM"}, {"measurement": "GI50", "setting": "[5]", "value": 87.7, "unit": "nM"}, {"measurement": "GI50", "setting": "J-RT3-T3-5", "value": 43.2, "unit": "nM"}, {"measurement": "inhibition", "setting": "[6]", "value": "inactive"}, {"measurement": "inhibition", "setting": "[7]", "value": "inactive"}]}
